In the library only some 1.6% were active in any assay of this set; here they are far more common.
FLuc stim CS: FLuc activators, initial screening, artefact control for FLuc-dependent activation tests, biochemical, ATPlite luminescence; Luciferin 4-monooxygenase (Photinus pyralis), P08659; ATPlite luciferase biochemical, 10 min; 0 = ATP-free wells, 1 = DMSO control; activation factor at 10 µM; 200,000 tested, under 10 active;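 active means luciferase activation factor, scaled between plate controls, of at least 2 with compound at 10 µM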
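assay system = Luciferase/luciferin detection reagent, cell-free biochemical luciferase assay | also added = ATP substrate | times = 10 min post-reagent at room temperature | measured by = luminescence from luciferase reaction | measure = luciferase activation, seen as luminescence increase over controls | benchmarks = low control with PBS replacing ATP, high control enzyme plus ATP without compound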
TRAIL sens C8: viability loss with TRAIL in NB7+C8 cells, primary screen, TRAIL sensitizer project, cell-based, ATPlite luminescence; inhibition (viability loss, TRAIL sensitization), % at 10 µM; 360,000 tested, 1% active; AID 624354, 2012;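 active means compounds causing at least 50% loss of cell viability in the single-dose screen, relative to plate controls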
PPC-1+TRAIL kill: compounds killing PPC-1 cancer cells with TRAIL present, primary screen, TRAIL potentiator project, ATPLite luminescence, uHTS; PPC-1 cells + TRAIL, ATPLite viability luminescence; cell killing (% activity), % at 4 µM or 5 µM; 220,000 tested, 0.41% active;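 active means cell killing above 50% in the first pass at 4 µM, then a duplicate retest at 5 µM averaging 50% or more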
FLuc inh counter: firefly luciferase enzyme inhibitors, primary screen, artefact control for luciferase-based inhibitor screens, biochemical, luminescence, ATPLite. AID 1006, 2008. 200,000 tested, 1.5% active. inhibition, % at 10 µM. 10 min;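 active means inhibition above about 50% when tested at 10 µM, limit read from the data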
Numbers stand for hits; 0 = inactive; - = not tested or not shown.

SMILES	FLuc stim CS	TRAIL sens C8	PPC-1+TRAIL kill	FLuc inh counter
CCOc1ccc(OCCSc2nc3ccccc3[nH]2)cc1	0	0	0	0
CCc1ccc(-c2cc(C(=O)O)c3ccccc3n2)s1	-	68	-	-
Cc1ccc(Oc2nccc(-c3ccc(Cl)cc3)n2)cc1	0	0	0	0
CCOC(=O)C1CCN(S(=O)(=O)c2cc(Br)cc3c2N(C(C)=O)C(C)C3)CC1 (centres undefined)	0	0	0	0
COc1ccc(NC(=O)C2=Cc3cccc(OC)c3OC2)cc1	0	0	0	55
COc1cc(Cl)c(C)cc1NC(=O)COC(=O)c1cc[n+]([O-])cc1	0	0	0	0
Cc1cn(CC(=O)NCCN2CCOCC2)c(=O)[nH]c1=O	-	0	-	-
COC1=C(N)C(=O)c2nc(C)ccc2C1=O	-	91	-	-
COC(=O)c1ccc(-c2nc3cc(Cl)c(N)cc3s2)cc1	0	83.0	0	84.8
CCOC(=O)CN1CCC(C2(c3cc4ccccc4[nH]3)OCCO2)CC1	-	0	-	-
O=C(Nc1cnn(C23CC4CC(CC(C4)C2)C3)c1)c1cnn2c(C(F)(F)F)cc(-c3ccco3)nc12	0	64.2	0	0
CCCCCCCCN1C(=O)[C@H](CC(=O)NCCc2ccccc2OC)C[C@@]2(C(=O)OC)CC(C)(C)CC=C12	-	0	-	-
CCc1ccc(NC(=O)c2noc3c2CCC3)cc1	0	0	0	63.8
COCOCCn1cc(CN2CCS(=O)(=O)N(Cc3ccc(-c4ccc(Cl)c(Cl)c4)cc3)C(C)C2=O)nn1 (centres undefined)	-	0	-	-
COc1cc2sc3ccc(C#CC4(O)CCCCC4)cc3c(=O)c2cc1OC	-	75.0	-	-
COc1ccc(C2Cc3ccccc3C(=O)O2)cc1 (centres undefined)	0	0	0	0
CCCCCCn1cc(CN2CC(N3CCN(CCO)CC3)CS2(=O)=O)nn1 (centres undefined)	-	0	-	-
CCCCCCCCN1C(=O)[C@H](CC(=O)N2CCC(c3ccccc3)CC2)C[C@@]2(C(=O)OC)CCCCC=C12	-	0	-	-
COc1ccccc1NC(=O)c1ccc(Cl)c(S(=O)(=O)N2CCOCC2)c1	0	0	0	0
O=C(Nc1ccccc1C(=O)N/N=C/c1ccc(F)cc1)c1ccccc1Br	0	0	0	74.0
CC(C)Cc1nnc(NC(=O)CCS(=O)(=O)c2ccc(Cl)cc2)s1	-	0	-	-
CC(C)Oc1ccc(S(=O)(=O)N2CCOCC2)cc1NC(=O)c1ccc(Cl)c(S(=O)(=O)N2CCOCC2)c1	-	0	-	-
CCOC(=O)CNC(=O)CSc1nc(-c2ccc(OC)cc2)ns1	0	53.8	0	0
CCc1nc(N2CCN(C(=O)CCl)CC2)c2c3c(sc2n1)CC(C)CC3 (centres undefined)	-	87	-	-
CCc1ccc(Nc2nnc(SCC(=O)Nc3cccc(S(=O)(=O)NC4=NCCCCC4)c3)s2)cc1	0	64.3	51.1	81.5
SMILES	FLuc stim CS	TRAIL sens C8	PPC-1+TRAIL kill	FLuc inh counter
CN(C)CCCN(C(=O)c1ccc(S(=O)(=O)N2CCc3ccccc32)cc1)c1nc2ccc(F)cc2s1	-	0	-	-
Cc1ccc(-c2nn3c(C)nnc3c3ccccc23)cc1S(=O)(=O)NCc1ccccc1	0	52.3	0	0
CC(C(=O)NCCCc1ccccc1)c1ccc([N+](=O)[O-])cc1 (centres undefined)	0	0	0	0
Cc1ccccc1-c1cc(-c2ccccc2O)on1	0	0	0	0
Cc1ccccc1CN1CCC(CNC(=O)C2CCCN(c3ncnc4c3nc3n4CCCCC3)C2)CC1 (centres undefined)	-	0	-	-
CCN(CC)c1ccc(N=Nc2nn(C)c(C)c2[N+](=O)[O-])cc1	0	63	0	76
Cc1cc(-c2ccc(F)cc2)n2ncc(-c3ccccc3)c2n1	-	64.3	-	-
CC(C)OC(=O)c1ccc(NCc2cc(O)ccc2O)cc1	-	73.0	-	-
COc1ccccc1C(=O)COC(=O)c1cc(=O)[nH]c2ccccc12	-	0	-	-
Cc1cc(C(=O)CCC(=O)Nc2ncccc2O)c(C)s1	-	0	-	-
COc1cccc2sc3cc(C#CC4(O)CCCCC4)ccc3c(=O)c12	-	0	-	-
CCN1/C(=C/C=C/c2sc3ccccc3[n+]2CC)Sc2ccccc21	-	71.3	-	-
O=C(N/N=C/c1ccc(N2CCOCC2)cc1)c1cccs1	0	0	0	52
COc1cccc(/C=N/Nc2ncnc(Cl)c2N)c1O	0	59.4	60.4	68.5
OCCC1CN(Cc2cccc3c2OCO3)CCN1C1CCCC1 (centres undefined)	0	0	0	0
COc1ccc2sc(N(CCCN(C)C)C(=O)c3ccc(S(=O)(=O)N4CCc5ccccc5C4)cc3)nc2c1	-	93	-	-
CCC1C(=O)NCCN1C(=O)c1ccc(OC)c(OC2CCN(C(C)=O)CC2)c1 (centres undefined)	-	0	-	-
O=C(NNc1c([N+](=O)[O-])cc(C(F)(F)F)cc1[N+](=O)[O-])c1ccco1	-	0	-	-

High-throughput results as filed in PubChem BioAssay.
